Experimental data published in PMC5025877 (Circulation research, 2014).
“Also recorded” adds a separate entry of the source.

Key:
VSMCs = test: VSMC migration to TNF-α; type: cell-based, murine
Summary of the method: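 Aortic VSMCs from WT C57Bl6/J and Nox1-/y mice were pretreated with the test compound (a PKC inhibitor), and their migration to TNF-α was counted. n=5–15.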

Nox1 [1] = test: ROS production by CM-H2DCF fluorescence in VSMCs; type: cell-based, murine
Summary of the method: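 Cultured aortic VSMCs from C57Bl6/J (WT) and Nox1-/y mice were pretreated with the test compound (a PKC inhibitor), then stimulated with TNF-α. ROS were imaged by CM-H2DCF fluorescence, with nuclei counterstained with ToPro3.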

Nox1 [2] = test: Nox1 phosphorylation in VSMCs, IP anti-p22phox / Western blot anti-STY; type: cell-based, rat; details: for Nox1 phosphorylation on agonist treatment (other agonists): VSMC, Online Figure III, timing may be agonist dependent
Summary of the method: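 A7r5 rat aortic VSMCs in culture were stimulated with TNF-α, with or without PKC inhibitor pretreatment. Nox1 phosphorylation was detected by Western blotting with an anti-phospho-Ser/Thr/Tyr (anti-STY) antibody. n=3.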

NADPH oxidase = type: cell-based, rat; details: VSMC membrane fractions, lucigenin, RLU, n=5–15; for TNF-α-primed NADPH oxidase activity, effect of inhibitor: TNF-α pre-treatment
Summary of the method: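 Cultured rat (A7r5) aortic VSMCs were pretreated with the test compound (a PKC inhibitor) or with the flavoenzyme inhibitor DPI, then stimulated with TNF-α. NADPH oxidase activity was measured by lucigenin-enhanced chemiluminescence and reported as relative light units. n=5–15.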

Nox1 [3] = test: superoxide in intact CosPhox cells with p47phox and NoxA1; type: cell-based; details: TNF-α (10 ng/ml), PDGF-BB (10 ng/ml), AngII (10^-7 M), PMA (10^-6 M), RLU/sec, n=4
Summary of the method: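 Cos7 cells stably expressing p22phox (CosPhox) were transfected with p47phox, NoxA1, and either wild-type or T429A Nox1. Superoxide was read as luminescence (RLU/sec) in intact cells immediately after agonist addition. The unstimulated signal was subtracted from the agonist signal, and values were normalized to cell number.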

[4] = circular dichroism of peptides; type: physicochemical; details: negative dip below 200 nm, near-zero shoulders at longer wavelengths
[5] = biological target: NoxA1 activation domain (AD); test: ITC binding of NoxA1 AD peptide with Nox1 peptides; details: for Kd: read-out: Kd (affinity) for NoxA1 AD, n=3 independent experiments
human recombinant PKC-βI [6] = test: ITC in vitro kinase reaction of recombinant PKC-βI with Nox1 peptide; type: biochemical; details: slow return to baseline after heat of dilution
human recombinant PKC-βI [7] = test: dot blot; type: biochemical; details: anti-p-STY; total peptide by Ponceau staining
Summary of the method: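 Input and product of the in vitro PKC-βI kinase reaction on the Nox1 T429 peptide were dot-blotted and probed with anti-p-STY. Total peptide was measured by Ponceau staining. Signal was quantified as the ratio of p-STY to total peptide. A phosphorylated T429 peptide was included.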

NoxA1 = NoxA1 membrane recruitment in CosPhox cells; type: cell-based; details: n=4
Summary of the method: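 CosPhox cells (Cos7 stably expressing p22phox, p47phox and p67phox) expressed p22phox, NoxA1, and either WT or T429A Nox1. After TNF-α treatment, membrane fractions were isolated and immunoblotted for NoxA1. Whole-cell lysates taken before membrane isolation were probed for GAPDH. n=4 independent experiments.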

p47^phox = test: p47phox membrane recruitment; type: cell-based; details: WT versus T429A Nox1; Online Figure VIII
[8] = biological target: T1, phosphorylated Nox1 peptide (peptide containing phosphorylated Nox1 at T429); test: ITC
T1 chain: KLKTQKIYF

With `COc1c(C[C@@H](C)OC(=O)Oc2ccc(O)cc2)c2c3c(C[C@@H](C)OC(=O)c4ccccc4)c(OC)c(=O)c4c(O)cc(OC)c(c5c(OC)cc(O)c(c1=O)c52)c43` [CalC, Calphostin C, reference compound] the “TNF-α-mediated migration, effect of pretreatment” value (VSMCs; WT murine VSMCs, n=5–15) was “blocked”, the “Nox1-dependent ROS production, effect of pretreatment” value (Nox1 [1]; WT murine VSMCs, TNF-α) was “abrogated” and the “TNF-α-stimulated Nox1 phosphorylation, effect of pretreatment” value (Nox1 [2]; cultured A7r5 rat aortic VSMCs, TNF-α, n=3) was “inhibited”. For the same molecule, the “TNF-α-primed NADPH oxidase activity, effect of inhibitor” value (NADPH oxidase) was “completely abolished”.

In the case of `c1ccc2c(c1)[I+]c1ccccc1-2` [DPI], the “TNF-α-primed NADPH oxidase activity, effect of inhibitor” value (NADPH oxidase) is reported as “completely abolished”.

With `CCCCCCCCCCCCCC(=O)O[C@@H]1[C@@H](C)[C@@]2(O)[C@@H](C=C(CO)C[C@]3(O)C(=O)C(C)=C[C@@H]23)[C@@H]2C(C)(C)[C@]12OC(C)=O` [PMA, phorbol myristate acetate, reference compound] the “Nox1 phosphorylation on agonist treatment (other agonists)” value (Nox1 [2]) was “phosphorylation of VSMC Nox1 occurs”, the “agonist-stimulated cellular superoxide, T429A Nox1” value (Nox1 [3]) was “does not require phosphorylation of T429” and the “agonist-stimulated cellular superoxide, WT Nox1” value (Nox1 [3]) was “increased”.

With KLKT*QKIYF [pNox1 peptide] the “secondary structure by circular dichroism” value [4] was “unstructured; also recorded: characteristic random coil signals” and the Kd [5] was 1500 ± 300 nM.

With KLKTQKIYF [Nox1 peptide] the “phosphorylation by PKC-βI (heat of reaction)” value (human recombinant PKC-βI [6]) was “substrate for PKC-βI”, the “phosphorylation by PKC-βI, dot blot” value (human recombinant PKC-βI [7]) was “confirms phosphorylation” and the “interaction with NoxA1 (in words)” value [5] was “no measurable interaction”. The Kd [5] was > 100000 nM.

In the case of TNF-α, the “NoxA1 membrane translocation following TNF-α, T429A Nox1” value (NoxA1; CosPhox cells with T429A Nox1) is reported as “prevented”, the “TNF-α-induced NoxA1 membrane recruitment, WT Nox1” value (NoxA1; CosPhox cells with p22phox, p47phox, NoxA1, WT Nox1) is reported as “recruitment of NoxA1 to the membrane” and the “VSMC migration to TNF-α” value (VSMCs; Nox1^-/y VSMCs compared) is reported as “requires Nox1”. The “ROS production on TNF-α” value (Nox1 [1]; WT versus Nox1^-/y VSMCs) was “robust ROS production in WT but not Nox1^-/y VSMCs”, the “Nox1 phosphorylation on agonist treatment” value (Nox1 [2]; cultured A7r5 rat aortic VSMCs, n=3) was “increased Nox1 phosphorylation” and the “p47phox membrane recruitment on TNF-α” value (p47^phox) was “WT but not T429A Nox1 caused a recruitment of p47^phox to the membrane”. For the same molecule, the “agonist-stimulated cellular superoxide, T429A Nox1” value (Nox1 [3]) was “markedly attenuated”, the “agonist-stimulated cellular superoxide, WT Nox1” value (Nox1 [3]) was “increased” and the “NADPH oxidase activity on TNF-α pre-treatment” value (NADPH oxidase) was “primes NADPH oxidase activity”.

With “angiotensin II (DRVYIHPF; Angiotensin-2; UniProt P01019 25-32, looked up) [AngII, reference compound]” the “agonist-stimulated cellular superoxide, T429A Nox1” value (Nox1 [3]) was “markedly attenuated” and the “agonist-stimulated cellular superoxide, WT Nox1” value (Nox1 [3]) was “increased”.

EPVDFLGKAKVVASAIP (modifications not checked) [NoxA1 activation domain peptide] showed a Kd [8] of 1500 nM and a stoichiometry N [8] of 0.86.

B1: PDGF-BB: platelet-derived growth factor-BB (protein, UniProt P01127 82-190, looked up)
Platelet-derived growth …: SLGSLTIAEPAMIAECKTRTEVFEISRRLIDRTNANFLVWPPCVEVQRCSGCCNNRNVQCRPTQVQLRPVQVRKIEIVRKKPIFKKATVTLEDHLACKCETVAAARPVT
modifications: homodimer BB
For B1, the “Nox1 phosphorylation on agonist treatment (other agonists)” value (Nox1 [2]) was “phosphorylation of VSMC Nox1 occurs”, the “agonist-stimulated cellular superoxide, T429A Nox1” value (Nox1 [3]) was “markedly attenuated” and the “agonist-stimulated cellular superoxide, WT Nox1” value (Nox1 [3]) was “increased”.
